# From PubChem BioAssay
# Shown are actives, neighbours in structure and some others; about 9.4% of the full set was active somewhere.
# Beta apoptosis: blocks beta cell apoptosis | AID 435005 | 0.8% of 300,000 active | INS-1E cytokine-induced death, ATP luminescence, 48 h; percent of positive-control rescue, neutral wells zero | protection from apoptosis, % (concentration not given with the values);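 active = Every replicate reaches about 75%, or at least half do and their mean reaches it too, limit read from the data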;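 also: 0% = cytokine-treated negative control wells and 100% = positive control rescue; higher means more ATP so stronger rescue from cytokine killing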
# SKKanGAS inh: blocks kanamycin growth of S. pyogenes SKKanGAS strain; BacTiter-Glo, 6 h; inhibition, % at 7.5 µM; 1.3% of 300,000 active; AID 1662;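 active = mean replicate score, as percent of positive control median, at least 50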;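 also: strain carries kanamycin resistance gene driven by streptokinase promoter and grows in 40 µg/ml kanamycin; loss of luminescence reflects streptokinase promoter inhibition or plain growth inhibition; 0% = median of DMSO wells and 100% = positive control at its reference dose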
# T cruzi repl: blocks replication of Trypanosoma cruzi | inhibition, % (test concentration not listed) | T. cruzi beta-gal in NIH3T3, luminescence, 90 h | 1.4% of 300,000 active;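 active = mean inhibition across valid replicates above about 55%, limit read from the data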;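 also: signal also drops with host cell toxicity which is not excluded here; 0% = plate median of DMSO wells and 100% = zero luminescence signal; higher percent means less beta-gal luminescence so fewer parasites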
#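 Test system: β-gal T. cruzi (Tulahuen C4) inside NIH/3T3 cells / Quantity: 5,000 cells/well / Measured by: luminescence from GalScreen with 0.05% NP40, read after 60 min / Medium: DMEM plus 2% FBS / Measure: parasite load inhibition, % / Reagent: Tulahuen C4 trypomastigotes, 5000/well / Schedule: co-culture of at least 90 h after 3 h attachment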
# CSC inhib: blocks cancer stem cells; cancer stem cell-like cells viability, luminescence; inhibition, % at 7.5 µM; 1.1% of 300,000 active; in the data active = inhibition above about 75%; tested in HMLE shEcad cells
# L major viab: inhibitors of Leishmania major promastigote growth; 9% of 200,000 active; inhibition, % at 10 µM; Leishmania major promastigotes, resazurin fluorescence viability; in the data active = inhibition above about 50%;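 also: promastigotes grown with compound for 44 hours at 28 °C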
# Mdm2-MdmX inh: disrupts the human Mdm2-MdmX interaction. SaOS-2 split-luciferase Mdm2/MdmX complementation, luminescence. inhibition, % at 8 µM. 3% of 330,000 active. AID 485346;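 active = inhibition of at least 50% at 8 µM in the primary screen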
# Target sequence (O15151 whole entry, looked up): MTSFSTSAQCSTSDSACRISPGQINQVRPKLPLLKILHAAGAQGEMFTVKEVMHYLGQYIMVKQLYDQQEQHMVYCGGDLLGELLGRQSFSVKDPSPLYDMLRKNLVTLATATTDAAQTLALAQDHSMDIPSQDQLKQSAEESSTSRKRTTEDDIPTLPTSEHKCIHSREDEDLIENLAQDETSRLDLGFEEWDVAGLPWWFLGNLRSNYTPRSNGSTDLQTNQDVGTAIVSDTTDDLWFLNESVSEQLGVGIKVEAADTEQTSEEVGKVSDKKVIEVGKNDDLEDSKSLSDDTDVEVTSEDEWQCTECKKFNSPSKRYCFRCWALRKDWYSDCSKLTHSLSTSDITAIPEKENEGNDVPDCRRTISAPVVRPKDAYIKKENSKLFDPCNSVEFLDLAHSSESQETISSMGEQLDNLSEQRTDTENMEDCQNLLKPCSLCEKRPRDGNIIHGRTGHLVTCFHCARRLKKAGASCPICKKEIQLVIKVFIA
# Target sequence (Q00987 whole entry, looked up): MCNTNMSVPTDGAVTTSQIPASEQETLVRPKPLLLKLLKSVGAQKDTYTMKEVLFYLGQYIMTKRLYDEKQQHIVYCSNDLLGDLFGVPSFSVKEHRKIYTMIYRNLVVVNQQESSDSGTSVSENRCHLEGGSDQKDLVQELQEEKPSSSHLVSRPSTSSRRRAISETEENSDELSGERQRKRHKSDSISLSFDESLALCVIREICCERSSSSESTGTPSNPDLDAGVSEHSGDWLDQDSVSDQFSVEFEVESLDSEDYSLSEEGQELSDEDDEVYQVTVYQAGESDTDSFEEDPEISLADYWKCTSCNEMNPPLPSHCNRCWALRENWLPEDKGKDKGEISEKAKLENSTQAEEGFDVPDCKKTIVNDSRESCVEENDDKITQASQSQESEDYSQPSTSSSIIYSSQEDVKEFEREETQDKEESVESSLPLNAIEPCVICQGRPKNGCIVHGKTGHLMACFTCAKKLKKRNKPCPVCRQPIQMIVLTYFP
# Mdm2-MdmX conf: confirmation of human Mdm2/MdmX interaction inhibitors; 55% of 10,000 active; shares compounds with Mdm2-MdmX inh; Mdm2-MdmX binding, luminescent assay; AID 489028; inhibition, % at 8 µM; in the data active = inhibition above about 40%
# Full FLuc ctr: full-length luciferase inhibition in Mdm2/MdmX counter-screen; inhibition, % at 8 µM; 77% of 6,200 active; SaOS-2 full-length luciferase counterscreen, luminescence; shares compounds with Mdm2-MdmX inh; AID 504607;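 active = mean inhibition at 8 µM reaching about 37%, which flags the compound as non-specific, limit read from the data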;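 also: p53-null SaOS-2 cells with luciferase driven by a doxycycline-inducible promoter; compound on cells about two nights before reading with doxycycline added after day one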
# * hit, by the source's call; . = not tested or not shown.
SMILES,Beta apoptosis,SKKanGAS inh,T cruzi repl,CSC inhib,L major viab,Mdm2-MdmX inh,Mdm2-MdmX conf,Full FLuc ctr
N=c1c2c(-c3ccccc3)c(-c3ccccc3)n(Cc3ccccc3)c2ncn1CCO,8,-6,57*,8,100*,73*,65*,40*
Cn1c(SCC(=O)Nc2cccc(F)c2)nc2c(c1=O)SCC2,2,2,0,8,.,17,.,.
Cc1cccc(NC(=O)CSc2nc3ccccc3nc2N2CCCC2)c1,-3,3,-1,25,.,85*,45*,81*
COC(=O)c1nn(-c2ccc3c(c2)CCN3C(C)=O)cc1O,7,6,-5,30,-5,51*,68*,31
CCN1C(N(C)CCc2c[nH]c3ccccc23)=N[C@@H](c2cccc(C(F)(F)F)c2)C(C(=O)OC)=C1C,7,.,.,67,.,88*,41*,44*
CCCC(CCC(=O)Nc1cccc([N+](=O)[O-])c1)C(=O)O (stereo not given),-5,6,-12,-3,.,7,.,.
CC(C)[C@H](NC(=O)c1ccccc1Cl)C(=O)Nc1nc(-c2ccccn2)cs1,32,79*,66*,17,99*,64*,53*,36
CCOc1ccccc1NC(=O)c1cccc(NC(=O)c2ccco2)c1,17,-3,0,60,100*,62*,67*,64*
CCc1ccc2nc(N(CCCN(C)C)C(=O)c3ccc(C(=O)c4ccccc4)cc3)sc2c1,2,9,37,24,.,74*,21,.
CS(=O)(=O)c1nc(-c2ccc(Br)cc2)cc(-c2ccccc2)c1C#N,19,5,36,86*,84*,100*,76*,52*
O=C(c1ccccc1)c1ccc(N2CCCC2)cc1,-3,-2,1,-17,34,-67,.,.
CN(Cc1cn(Cc2ccccc2)nc1-c1ccc2c(c1)OCO2)Cc1nccn1C,1,-2,15,-8,13,15,.,.
COc1ccc(S(=O)(=O)Nc2cccc3ccc(O)cc23)cc1,9,3,-3,60,.,60*,57*,52*
Cc1cc(C)cc(NC(=O)CSc2ccc(-c3ccccn3)nn2)c1,24,-9,34,96*,.,68*,68*,32
CCOc1ccc(S(=O)(=O)NCc2ccncc2)cc1NC(=O)c1ccccc1,24,18,2,13,.,48,.,.
O=[N+]([O-])c1cc(Cl)ccc1NCCNc1ncc(C(F)(F)F)cc1Cl,9,3,31,3,-2,-1,.,.
CN1CCN(C(=O)c2cn(-c3ccccc3)nc2-c2cccs2)CC1,2,-5,10,-5,-5,6,.,.
CC(Sc1ncn[nH]1)C(=O)Nc1cc(C(F)(F)F)ccc1Cl (stereo not given),-3,.,.,-2,.,15,.,.
CCCCn1c(N)c(N(CCOC)C(=O)CSc2ccc([N+](=O)[O-])cc2)c(=O)[nH]c1=O,0,.,.,-6,.,0,.,.
COc1ccc(C2(C)NC(=O)N(CC(=O)Nc3ccc(-c4nc5ccc(C)cc5s4)cc3)C2=O)cc1 (stereo not given),4,10,42,-25,30,-122,.,.
Cc1ccc2[nH]c(=O)c(C3C(C#N)=C(N)Oc4c3ccc3cccnc43)cc2c1 (stereo not given),91*,18,-9,7,96*,57*,42*,44*
Cc1cccc(NC(=O)c2nc[nH]c2C(=O)Nc2cccc(C)c2)c1,5,7,-5,4,2,40,.,.
COc1cccc(/C=N/NC(=O)C(=O)Nc2ccccc2OC(F)(F)C(F)F)c1O,82*,38,-3,108*,97*,62*,75*,22
O=C1/C(=C\c2cc(Br)cc(Br)c2O)SC(=S)N1Cc1ccccc1,0,79*,8,78*,.,91*,79*,37*
COc1cc(-c2c(-c3ccsc3)sc3ccccc23)cc(OC)c1OC,-1,.,.,42,.,23,.,.
SMILES,Beta apoptosis,SKKanGAS inh,T cruzi repl,CSC inhib,L major viab,Mdm2-MdmX inh,Mdm2-MdmX conf,Full FLuc ctr
N#Cc1ccccc1OCC(=O)OCC(=O)NC1CC1,-5,.,.,-7,.,17,.,.
Cc1ccc(NS(=O)(=O)c2cccc(C(=O)Nc3c(C)n(C)n(-c4ccccc4)c3=O)c2)cc1,4,11,4,.,.,19,.,.
O=C(Cn1cnc2sc(-c3ccccc3)cc2c1=O)NCCc1ccccc1,4,4,-5,0,-6,93*,35,98*
COC(=O)c1c(NC(=O)CN2CCC3(O)CCCCC3C2c2ccc(F)cc2)sc(C)c1C (stereo not given),-3,15,27,46,77*,53*,27,.
CC(C)(CO)Cc1cc(C(C)(C)C)c(O)c(C(C)(C)C)c1,0,.,.,13,.,15,.,.
CC(/C=C/c1ccccc1)=N\NC(=O)c1cc(C)[nH]n1,6,-2,8,2,6,-36,.,.
CCN(CC)CCNC(=O)c1c(C)n(-c2ccccc2)c2cc(Br)c(OC)cc12,11,-1,17,6,101*,81*,38,38*
Cn1c(=O)n(C)c2cc(NC(=O)c3cc4ccccc4o3)ccc21,1,2,-7,2,10,51*,-10,.
Nc1nc(NC(=O)CCC(=O)O)nn1-c1ccccc1,-1,9,6,-1,.,14,.,.
CCCCCCN(C(=O)CCCCCN1C(=O)NC(c2ccc(-c3ccccc3)cc2)C(C(=O)OCc2ccccc2)=C1C)C(C(=O)NCCCC)c1ccc(OCC(=O)OC)cc1 (stereo not given),-6,19,10,-2,-6,8,.,.
CCOC(=O)c1c(NC(=O)CCS(=O)(=O)c2ccccc2)sc2c1CC(C)(C)NC2(C)C,0,-3,13,-3,.,14,.,.
COc1cc(-c2ccc3sc(-c4ccsc4)c(C#CCO)c3c2)cc(OC)c1OC,6,.,.,-17,.,74*,39,69*
CC(C)Cn1cnc2c(c(-c3ccccc3)c(-c3ccccc3)n2Cc2ccco2)c1=N,56,-1,60*,58,100*,91*,-2,.
O=C(Nc1ccc(NC(=O)c2cccnc2)cc1)c1ccccc1,0,-4,-11,-9,.,-8,.,.
C/C1=C\CCC2C(/C=C(\C)CC1)OC(=O)C2CN1CCCCC1 (stereo not given),-12,0,-19,16,.,60*,35,.
Cc1cccc(NC2=Nc3ccccc3N3C2=Nc2c(c(C)nn2-c2ccccc2)C3c2ccc(O)c(O)c2)c1 (stereo not given),14,99*,6,100*,-7,78*,39,50*
COc1cccc(-c2ccc3ncnc(NCc4cccs4)c3c2)c1,9,.,.,45,.,64*,51*,39*
COc1ccc(S(=O)(=O)N2CCC(N3CCCC3)CC2)cc1,-8,1,22,3,.,20,.,.
O=C(CN1CCOCC1)Nc1ccc([N+](=O)[O-])cc1,-9,3,-6,-7,.,7,.,.
COc1ccc(C2c3c(ncn(CCN4CCOCC4)c3=N)Oc3ccc4ccccc4c32)cc1OC (stereo not given),4,0,-12,3,100*,64*,38,59*
Cc1ccc(C(C(=O)NCc2ccccc2)N(Cc2cccs2)C(=O)c2ccc3c(c2)OCCO3)cc1 (stereo not given),8,22,14,44,4,79*,78*,69*
COc1ccc(C=C(c2nc3ccccc3s2)c2nc3ccccc3s2)cc1O,5,14,24,4,99*,58*,45*,63*
